Results collected from several papers.
Protocols differ between the studies behind these lines.
Read-out: cell growth or viability

SMILES | cell line | technique | time | IC50
Cn1cc(C(c2ccc(C(=O)O)cc2)c2cn(C)c3ccccc23)c2ccccc21 | KG-1 |  | 48 h | > 20000 nM
COc1cc(-c2ncn(/C=C\C(=O)OC(C)C)n2)cc(C(F)(F)F)c1 | KG-1 |  | 72 h | 165 nM
CCn1c2ccccc2c2cc(C3CC(c4cc5c(ccc6ccccc65)oc4=O)=NN3c3cccc(Cl)c3)ccc21 (stereo not drawn) | NRK-52E | MTT | 24 h | 57100 nM
Cn1cc(C(c2cccc(/C=C/C(=O)O)c2)c2cn(C)c3ccccc23)c2ccccc21 | KG-1 |  | 48 h | > 20000 nM
CCn1c2ccccc2c2cc(C3CC(c4cc5ccccc5oc4=O)=NN3c3ccc(C)cc3)ccc21 (stereo not drawn) | NRK-52E | MTT | 24 h | 83200 nM
COC(=O)N[C@@H](C)CNc1nccc(-c2cn(C(C)C)nc2-c2cc(Cl)cc(NS(C)(=O)=O)c2F)n1 | Malme-3M |  |  | 3.9 nM
CCn1c2ccccc2c2cc(C3CC(c4cc5c(ccc6ccccc65)oc4=O)=NN3C(C)=O)ccc21 (stereo not drawn) | NRK-52E | MTT | 24 h | 81300 nM
COc1cc2nccc(Oc3ccc(NC(=O)C4(C(=O)Nc5ccc(F)cc5)CC4)cc3)c2cc1OC | Rh18 |  | 72 h | 5750 nM
CCn1c2ccccc2c2cc(/C=C/C(=O)c3cc4ccccc4oc3=O)ccc21 | NRK-52E | MTT | 24 h | 94600 nM
CC(C)[C@H](N)C(=O)N1CCC[C@H]1B(O)O | MOLM-13 | ATP luminescence | 48 h | 120 nM
CCn1c2ccccc2c2cc(C3CC(c4cc5ccccc5oc4=O)=NN3C(N)=O)ccc21 (stereo not drawn) | NRK-52E | MTT | 24 h | 28400 nM
O=C(O)/C=C/c1ccc(C(c2c[nH]c3ccccc23)c2c[nH]c3ccccc23)s1 | KG-1 |  | 48 h | > 20000 nM
CC1=C(O)C(=O)C=C2C1=CC=C1[C@@]2(C)CC[C@@]2(C)[C@@H]3C[C@](C)(C(=O)OCCCN4C(=O)C5C=CC=CC5C4=O)CC[C@]3(C)CC[C@]12C (stereo partly drawn) | Bel-7402 | MTT | 48 h | 830 nM
CCn1c2ccccc2c2cc(C3CC(c4cc5ccccc5oc4=O)=NN3c3ccccc3)ccc21 (stereo not drawn) | NRK-52E | MTT | 24 h | 103000 nM
COc1cc(N2CCC(N3CCN(C)CC3)CC2)ccc1Nc1ncc(Cl)c(Nc2ccccc2S(=O)(=O)C(C)C)n1 | Rh18 |  | 72 h | 270 nM
CC1=C(O)C(=O)C=C2C1=CC=C1[C@@]2(C)CC[C@@]2(C)[C@@H]3C[C@](C)(C(=O)OCCCCCCCO)CC[C@]3(C)CC[C@]12C | Bel-7402 | MTT | 48 h | 740 nM
O=C(O)c1ccc(C(c2c[nH]c3ccccc23)c2c[nH]c3ccccc23)cc1 | KG-1 |  | 48 h | > 20000 nM
CC1=C(O)C(=O)C=C2C1=CC=C1[C@@]2(C)CC[C@@]2(C)[C@@H]3C[C@](C)(C(=O)OCCCO)CC[C@]3(C)CC[C@]12C | Bel-7402 | MTT | 48 h | 580 nM
CCn1c2ccccc2c2cc(C3CC(c4cc5cccc(OC)c5oc4=O)=NN3C(C)=O)ccc21 (stereo not drawn) | NRK-52E | MTT | 24 h | 97900 nM
CC1=C(O)C(=O)C=C2C1=CC=C1[C@@]2(C)CC[C@@]2(C)[C@@H]3C[C@](C)(C(=O)OCCCCCCCCO)CC[C@]3(C)CC[C@]12C | Bel-7402 | MTT | 48 h | 1160 nM
CCn1c2ccccc2c2cc(C3CC(c4cc5c(ccc6ccccc65)oc4=O)=NN3c3ccccc3)ccc21 (stereo not drawn) | NRK-52E | MTT | 24 h | 122000 nM
CC(C)n1cc(C(c2ccc(/C=C/C(=O)O)s2)c2cn(C(C)C)c3ccccc23)c2ccccc21 | KG-1 |  | 48 h | > 5000 nM
CC1=C(O)C(=O)C=C2C1=CC=C1[C@@]2(C)CC[C@@]2(C)[C@@H]3C[C@](C)(C(=O)OCCO)CC[C@]3(C)CC[C@]12C | Bel-7402 | MTT | 48 h | 680 nM
N[C@@H](CC(=O)N1CCN(C(c2ccc(F)cc2)c2ccc(F)cc2)CC1)C(=O)N1Cc2ccccc2C1 | KG-1 | ATP luminescence | 48 h | 9310 nM
Cc1cc(Nc2ncc(Cl)c(Nc3ccccc3S(=O)(=O)C(C)C)n2)c(OC(C)C)cc1C1CCNCC1 | Rh18 |  | 72 h | 2340 nM
COc1cc(Nc2nccc(-c3cnn4nc(OC)ccc34)n2)cc(C(F)(F)F)c1 | NCI-H1573 | ATP luminescence |  | 630 nM
CC1=C(O)C(=O)C=C2C1=CC=C1[C@@]2(C)CC[C@@]2(C)[C@@H]3C[C@](C)(C(=O)OCCCCCO)CC[C@]3(C)CC[C@]12C | Bel-7402 | MTT | 48 h | 590 nM
O=C(O)/C=C/c1cccc(C(c2c[nH]c3ccccc23)c2c[nH]c3ccccc23)c1 | KG-1 |  | 48 h | > 20000 nM
CC1=C(O)C(=O)C=C2C1=CC=C1[C@@]2(C)CC[C@@]2(C)[C@@H]3C[C@](C)(C(=O)OCCCCO)CC[C@]3(C)CC[C@]12C | Bel-7402 | MTT | 48 h | 630 nM
CC(C)C[C@H](NC(=O)[C@H](Cc1ccccc1)NC(=O)c1cnccn1)B(O)O | NCI-H1573 | ATP luminescence |  | 29 nM
